Source: ChEMBL document CHEMBL1250448, “Inhibitor hijacking of Akt activation” (Nat Chem Biol, 2009)

Legend:
[1] = target: Tyrosine-protein kinase Fyn (Homo sapiens) (UniProt P06241); experiment: Inhibition of FYN at 1 uM in presence of 10 uM ATP by Select Screen kinase assay relative to untreated control
In short: (§1)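 Single-concentration profiling at 1 μM against a panel of 220 purified kinases, run as an outsourced SelectScreen kinase profiling service. Activity is expressed as percent inhibition.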

[2] = target: Leukocyte tyrosine kinase receptor (Homo sapiens) (UniProt P29376); experiment: Inhibition of LTK at 1 uM in presence of 10 uM ATP by Select Screen kinase assay relative to untreated control; in short: as §1
Sequence of Leukocyte tyrosine kinase receptor (Homo sapiens) (P29376 whole entry): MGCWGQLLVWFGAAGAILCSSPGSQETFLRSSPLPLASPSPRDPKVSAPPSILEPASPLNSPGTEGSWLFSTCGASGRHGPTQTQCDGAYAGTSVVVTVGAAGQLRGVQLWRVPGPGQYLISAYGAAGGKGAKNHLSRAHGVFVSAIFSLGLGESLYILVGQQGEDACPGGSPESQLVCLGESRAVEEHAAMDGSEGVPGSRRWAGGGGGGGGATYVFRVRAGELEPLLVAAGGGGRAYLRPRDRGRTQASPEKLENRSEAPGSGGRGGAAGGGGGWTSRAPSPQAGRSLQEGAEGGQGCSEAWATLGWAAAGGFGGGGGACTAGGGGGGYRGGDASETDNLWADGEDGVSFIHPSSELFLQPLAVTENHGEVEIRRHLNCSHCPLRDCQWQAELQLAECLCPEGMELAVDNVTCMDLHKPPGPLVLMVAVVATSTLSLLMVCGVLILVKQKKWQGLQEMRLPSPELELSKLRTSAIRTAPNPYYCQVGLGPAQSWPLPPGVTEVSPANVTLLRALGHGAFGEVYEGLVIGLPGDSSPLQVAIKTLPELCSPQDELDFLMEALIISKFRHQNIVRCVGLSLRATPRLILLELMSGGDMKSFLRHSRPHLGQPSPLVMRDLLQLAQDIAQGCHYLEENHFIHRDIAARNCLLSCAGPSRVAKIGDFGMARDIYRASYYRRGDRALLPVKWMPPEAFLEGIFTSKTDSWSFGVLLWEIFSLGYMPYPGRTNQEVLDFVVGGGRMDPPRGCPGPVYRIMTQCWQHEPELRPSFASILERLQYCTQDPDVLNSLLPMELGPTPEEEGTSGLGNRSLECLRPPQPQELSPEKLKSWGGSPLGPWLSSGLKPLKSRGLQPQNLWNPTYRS

[3] = target: Dual specificity mitogen-activated protein kinase kinase 1 (Homo sapiens) (UniProt Q02750); experiment: Inhibition of MAP2K1 at 1 uM in presence of 100 uM ATP by Select Screen kinase assay relative to untreated control; in short: as §1
Sequence of Dual specificity mitogen-activated protein kinase kinase 1 (Homo sapiens) (Q02750 whole entry): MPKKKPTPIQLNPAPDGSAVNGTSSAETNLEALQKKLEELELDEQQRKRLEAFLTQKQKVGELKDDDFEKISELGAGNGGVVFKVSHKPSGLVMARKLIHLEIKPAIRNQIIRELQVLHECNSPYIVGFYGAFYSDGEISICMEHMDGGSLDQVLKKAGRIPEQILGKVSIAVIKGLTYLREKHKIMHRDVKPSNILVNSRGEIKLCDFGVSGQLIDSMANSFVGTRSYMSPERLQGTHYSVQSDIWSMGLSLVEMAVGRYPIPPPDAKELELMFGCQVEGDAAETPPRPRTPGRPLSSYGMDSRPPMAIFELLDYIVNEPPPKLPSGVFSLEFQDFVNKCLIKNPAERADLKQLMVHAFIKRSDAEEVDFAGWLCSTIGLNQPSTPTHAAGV

[4] = target: SRSF protein kinase 1 (Homo sapiens) (UniProt Q96SB4); experiment: Inhibition of SRPK1 at 1 uM in presence of 100 uM ATP by Select Screen kinase assay relative to untreated control
Sequence of SRSF protein kinase 1 (Homo sapiens) (Q96SB4 whole entry): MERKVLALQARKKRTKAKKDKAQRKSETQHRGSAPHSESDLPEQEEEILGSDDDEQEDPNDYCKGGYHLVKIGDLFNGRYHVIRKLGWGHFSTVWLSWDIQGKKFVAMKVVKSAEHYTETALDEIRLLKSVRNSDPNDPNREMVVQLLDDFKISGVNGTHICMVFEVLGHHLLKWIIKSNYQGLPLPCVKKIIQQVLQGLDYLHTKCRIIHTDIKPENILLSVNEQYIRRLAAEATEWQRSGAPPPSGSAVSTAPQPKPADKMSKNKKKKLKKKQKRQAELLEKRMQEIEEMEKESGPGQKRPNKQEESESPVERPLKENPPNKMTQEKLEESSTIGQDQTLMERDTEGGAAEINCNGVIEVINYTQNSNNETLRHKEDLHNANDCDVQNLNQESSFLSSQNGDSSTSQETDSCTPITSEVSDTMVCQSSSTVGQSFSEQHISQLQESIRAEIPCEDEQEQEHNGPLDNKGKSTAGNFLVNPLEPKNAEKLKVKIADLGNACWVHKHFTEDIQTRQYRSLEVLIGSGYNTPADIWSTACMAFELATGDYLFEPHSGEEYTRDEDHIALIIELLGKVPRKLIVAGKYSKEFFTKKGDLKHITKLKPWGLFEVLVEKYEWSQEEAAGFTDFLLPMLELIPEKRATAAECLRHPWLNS
In short: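 Commercial SelectScreen profiling panel of 220 purified kinases. Each kinase was tested at a single inhibitor concentration of 1 μM, and activity was expressed as percent inhibition.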

[5] = target: T1, Serine/threonine-protein kinase DCLK2 (Homo sapiens) (UniProt Q8N568); experiment: Inhibition of DCAMKL2 at 1 uM in presence of 100 uM ATP by Select Screen kinase assay relative to untreated control
T1 sequence (whole entry): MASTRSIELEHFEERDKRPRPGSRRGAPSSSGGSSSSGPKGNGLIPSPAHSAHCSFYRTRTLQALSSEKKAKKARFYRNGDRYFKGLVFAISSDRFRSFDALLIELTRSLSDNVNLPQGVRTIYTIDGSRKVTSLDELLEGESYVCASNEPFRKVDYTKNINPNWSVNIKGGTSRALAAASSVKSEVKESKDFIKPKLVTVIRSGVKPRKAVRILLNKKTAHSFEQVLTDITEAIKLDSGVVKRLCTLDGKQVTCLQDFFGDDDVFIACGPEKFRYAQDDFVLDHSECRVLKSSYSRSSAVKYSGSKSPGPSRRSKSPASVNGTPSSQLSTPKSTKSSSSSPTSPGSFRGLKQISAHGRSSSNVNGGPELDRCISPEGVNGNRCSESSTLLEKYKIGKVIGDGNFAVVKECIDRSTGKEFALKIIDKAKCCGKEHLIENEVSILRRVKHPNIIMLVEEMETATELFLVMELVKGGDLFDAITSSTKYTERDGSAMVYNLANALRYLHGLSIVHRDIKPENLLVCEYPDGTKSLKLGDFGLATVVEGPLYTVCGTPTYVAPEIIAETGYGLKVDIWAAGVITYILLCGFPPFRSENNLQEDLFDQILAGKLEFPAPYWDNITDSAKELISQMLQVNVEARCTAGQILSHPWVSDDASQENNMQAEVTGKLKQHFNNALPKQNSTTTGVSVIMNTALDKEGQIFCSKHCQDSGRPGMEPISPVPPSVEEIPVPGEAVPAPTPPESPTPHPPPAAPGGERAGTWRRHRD
In short: (§2)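 Single-point screen at 1 μM against a panel of 220 purified kinases, run by Invitrogen staff as a SelectScreen profiling service. Read-out is percent inhibition of kinase activity.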

[6] = target: Fibroblast growth factor receptor 1 (Homo sapiens) (UniProt P11362); experiment: Inhibition of FGFR1 at 1 uM in presence of 10 uM ATP by Select Screen kinase assay relative to untreated control; in short: as §2
Sequence of Fibroblast growth factor receptor 1 (Homo sapiens) (P11362 22-822 limits assumed): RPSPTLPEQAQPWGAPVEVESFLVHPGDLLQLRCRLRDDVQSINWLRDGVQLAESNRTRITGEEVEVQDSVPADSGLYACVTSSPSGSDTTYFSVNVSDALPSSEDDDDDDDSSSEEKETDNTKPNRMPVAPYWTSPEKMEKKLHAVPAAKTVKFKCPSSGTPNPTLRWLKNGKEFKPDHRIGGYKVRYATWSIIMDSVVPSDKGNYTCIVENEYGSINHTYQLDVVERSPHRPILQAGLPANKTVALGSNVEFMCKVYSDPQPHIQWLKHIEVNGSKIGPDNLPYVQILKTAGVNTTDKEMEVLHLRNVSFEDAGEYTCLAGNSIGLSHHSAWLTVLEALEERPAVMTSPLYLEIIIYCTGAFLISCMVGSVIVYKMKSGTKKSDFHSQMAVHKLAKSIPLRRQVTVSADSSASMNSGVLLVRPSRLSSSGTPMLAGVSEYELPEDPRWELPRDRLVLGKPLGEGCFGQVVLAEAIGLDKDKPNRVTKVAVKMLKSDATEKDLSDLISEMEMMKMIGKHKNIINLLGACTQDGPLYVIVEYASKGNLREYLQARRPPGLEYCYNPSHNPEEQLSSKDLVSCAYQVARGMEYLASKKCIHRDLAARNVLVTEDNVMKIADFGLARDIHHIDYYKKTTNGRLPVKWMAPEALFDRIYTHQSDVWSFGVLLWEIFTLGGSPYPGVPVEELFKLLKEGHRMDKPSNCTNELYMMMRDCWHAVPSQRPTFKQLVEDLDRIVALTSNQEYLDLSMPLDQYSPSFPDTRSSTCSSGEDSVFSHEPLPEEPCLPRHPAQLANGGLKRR

[7] = target: T2, Megakaryocyte-associated tyrosine-protein kinase (Homo sapiens) (UniProt P42679); experiment: Inhibition of MATK at 1 uM in presence of 10 uM ATP by Select Screen kinase assay relative to untreated control; in short: as §1
T2 sequence (whole entry): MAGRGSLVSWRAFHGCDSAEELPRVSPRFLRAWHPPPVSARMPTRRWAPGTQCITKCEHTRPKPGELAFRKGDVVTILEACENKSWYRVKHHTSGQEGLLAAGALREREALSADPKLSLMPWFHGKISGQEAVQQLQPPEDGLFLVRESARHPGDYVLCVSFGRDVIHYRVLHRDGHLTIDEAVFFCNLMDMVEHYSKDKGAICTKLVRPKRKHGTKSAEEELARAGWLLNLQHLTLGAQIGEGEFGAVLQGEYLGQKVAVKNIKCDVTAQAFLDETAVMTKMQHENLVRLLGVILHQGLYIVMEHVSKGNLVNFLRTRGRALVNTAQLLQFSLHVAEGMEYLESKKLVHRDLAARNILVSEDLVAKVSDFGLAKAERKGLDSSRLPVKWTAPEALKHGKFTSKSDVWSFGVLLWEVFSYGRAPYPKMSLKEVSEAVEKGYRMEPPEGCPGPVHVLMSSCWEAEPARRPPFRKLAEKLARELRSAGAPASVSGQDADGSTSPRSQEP

[8] = target: Serine/threonine-protein kinase MARK2 (Homo sapiens) (UniProt Q7KZI7); experiment: Inhibition of MARK2 at 1 uM in presence of 10 uM ATP by Select Screen kinase assay relative to untreated control; in short: as §1
Sequence of Serine/threonine-protein kinase MARK2 (Homo sapiens) (Q7KZI7 whole entry): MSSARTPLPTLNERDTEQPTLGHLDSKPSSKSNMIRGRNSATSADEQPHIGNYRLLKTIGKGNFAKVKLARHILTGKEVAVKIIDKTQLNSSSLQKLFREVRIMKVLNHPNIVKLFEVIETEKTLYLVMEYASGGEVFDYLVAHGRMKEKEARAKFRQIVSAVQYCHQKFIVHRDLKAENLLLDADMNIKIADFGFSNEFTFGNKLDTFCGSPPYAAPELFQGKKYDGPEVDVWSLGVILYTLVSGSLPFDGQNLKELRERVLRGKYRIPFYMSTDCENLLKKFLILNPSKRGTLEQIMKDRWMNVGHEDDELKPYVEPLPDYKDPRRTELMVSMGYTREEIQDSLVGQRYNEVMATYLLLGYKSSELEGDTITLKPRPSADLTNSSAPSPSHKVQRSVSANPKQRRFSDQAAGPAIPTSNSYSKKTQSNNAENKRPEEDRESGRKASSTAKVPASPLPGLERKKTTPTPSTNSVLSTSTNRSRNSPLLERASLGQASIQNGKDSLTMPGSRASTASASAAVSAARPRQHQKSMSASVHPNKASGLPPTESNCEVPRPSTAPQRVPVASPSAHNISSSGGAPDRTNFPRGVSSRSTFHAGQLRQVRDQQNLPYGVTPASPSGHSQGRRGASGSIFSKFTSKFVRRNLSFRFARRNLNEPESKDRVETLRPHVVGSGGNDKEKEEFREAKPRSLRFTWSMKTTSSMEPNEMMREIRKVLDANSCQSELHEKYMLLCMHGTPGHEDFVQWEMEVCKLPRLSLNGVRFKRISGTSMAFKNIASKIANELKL

[9] = target: T3, Dual specificity mitogen-activated protein kinase kinase 6 (Homo sapiens) (UniProt P52564); experiment: Inhibition of MAP2K6 at 1 uM in presence of 100 uM ATP by Select Screen kinase assay relative to untreated control; in short: as §1
T3 sequence (whole entry): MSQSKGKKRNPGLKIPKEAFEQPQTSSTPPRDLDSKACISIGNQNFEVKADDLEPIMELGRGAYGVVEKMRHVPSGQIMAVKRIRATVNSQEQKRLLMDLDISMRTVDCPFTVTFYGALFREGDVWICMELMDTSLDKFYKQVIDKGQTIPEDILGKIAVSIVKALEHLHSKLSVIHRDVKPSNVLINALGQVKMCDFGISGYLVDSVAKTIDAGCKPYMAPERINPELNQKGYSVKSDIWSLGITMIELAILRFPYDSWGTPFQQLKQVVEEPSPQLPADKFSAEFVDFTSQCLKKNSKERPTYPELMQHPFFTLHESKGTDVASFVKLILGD

[10] = target: G protein-coupled receptor kinase 4 (Homo sapiens) (UniProt P32298); experiment: Inhibition of GRK4 at 1 uM in presence of 10 uM ATP by Select Screen kinase assay relative to untreated control; in short: as §1
Sequence of G protein-coupled receptor kinase 4 (Homo sapiens) (P32298 whole entry, looked up): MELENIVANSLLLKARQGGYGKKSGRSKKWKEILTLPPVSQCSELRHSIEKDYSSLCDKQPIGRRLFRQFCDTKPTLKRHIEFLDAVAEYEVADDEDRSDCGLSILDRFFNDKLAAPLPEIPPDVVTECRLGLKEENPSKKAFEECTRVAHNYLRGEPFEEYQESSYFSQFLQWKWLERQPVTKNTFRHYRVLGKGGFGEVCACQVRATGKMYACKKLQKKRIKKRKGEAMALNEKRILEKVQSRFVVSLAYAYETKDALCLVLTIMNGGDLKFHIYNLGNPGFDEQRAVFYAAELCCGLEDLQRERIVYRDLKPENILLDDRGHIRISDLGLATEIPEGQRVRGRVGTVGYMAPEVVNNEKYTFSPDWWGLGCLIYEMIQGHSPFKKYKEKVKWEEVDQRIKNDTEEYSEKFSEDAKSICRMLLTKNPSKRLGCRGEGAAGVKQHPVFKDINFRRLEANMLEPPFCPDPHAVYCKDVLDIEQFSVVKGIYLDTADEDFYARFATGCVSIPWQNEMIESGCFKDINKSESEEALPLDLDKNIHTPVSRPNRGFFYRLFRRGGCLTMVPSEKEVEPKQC

Sequence of Tyrosine-protein kinase Fyn (Homo sapiens) (P06241 2-537 limits assumed): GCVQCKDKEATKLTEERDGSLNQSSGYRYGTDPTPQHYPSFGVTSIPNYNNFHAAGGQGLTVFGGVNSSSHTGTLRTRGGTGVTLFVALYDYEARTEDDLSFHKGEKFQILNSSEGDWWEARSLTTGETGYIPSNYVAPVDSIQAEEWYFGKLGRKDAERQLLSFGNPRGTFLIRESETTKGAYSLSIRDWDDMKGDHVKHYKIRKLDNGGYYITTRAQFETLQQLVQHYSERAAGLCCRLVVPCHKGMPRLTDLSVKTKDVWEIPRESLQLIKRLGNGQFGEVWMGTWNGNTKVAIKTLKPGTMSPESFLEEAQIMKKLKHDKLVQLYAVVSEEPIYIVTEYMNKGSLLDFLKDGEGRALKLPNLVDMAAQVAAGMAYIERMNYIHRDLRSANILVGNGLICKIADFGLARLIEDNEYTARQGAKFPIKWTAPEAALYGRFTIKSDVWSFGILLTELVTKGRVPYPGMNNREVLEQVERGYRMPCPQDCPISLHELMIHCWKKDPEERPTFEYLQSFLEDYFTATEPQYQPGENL

Row | SMILES | inhibition [1] | inhibition [2] | inhibition [3] | inhibition [4] | inhibition [5] | inhibition [6] | inhibition [7] | inhibition [8] | inhibition [9] | inhibition [10]
1 | Cc1n[nH]c2ccc(-c3cncc(OC[C@@H](N)Cc4c[nH]c5ccccc45)c3)cc12 | 28% | 35% | 42% | 27% | 11% | 14% | -10% | 68% | 40% | 72%
2 | O=C(NCCCNc1nc(Nc2cccc(NC(=O)N3CCCC3)c2)ncc1I)c1cccs1 | 74% | 5% | 67% | 12% | 10% | 46% | 3% | 93% | 25% | 9%
3 | COc1ccccc1N1CCN(c2ncnc3[nH]nc(Br)c23)CC1 | 13% | 7% | 12% | 12% | 6% | 14% | -1% | 26% | 11% | 16%
